The RNAGym collection of RNA variant scans (doi:10.1126/science.aae0568)
Variants at the floor of the assay were thinned out.

B1: tRNA (parent)
chain: GUUCCGUUGGCGUAAUGGUAACGCGUCUCCCUCCUAAGGAGAAGACUGCGGGUUCGAGUCCCGUACGGAACG

Variants of: B1
Assay: yeast fitness relative to wild type (ratio to wild type); higher = fitter; tRNA-Arg(CCU), competitive growth, 37 C, YPD
How it was run: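 Variants of the tRNA-Arg(CCU) gene, chemically synthesised with a 3% per-site mutation rate at 69 sites, were placed at the native genomic locus in Saccharomyces cerevisiae. The pooled strains were competed in YPD at 37°C for 24 hours in six parallel replicates. Gene amplicons from the start population and from each end population were read by 100-nucleotide paired-end sequencing. Darwinian fitness relative to wild type came from changes in genotype frequencies; genotypes needed ≥ 100 starting reads, and estimates < 0.5 were set to 0.5.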

Row | Variant | yeast fitness
1 | GUUCCGUUGGCGUAAUGGUAAUGCGUCUCCCUCCUAAGGAGAAGAUUGCCGGUUUGUGUCCGGUACGGAUCG | ≤ 0.5
2 | GUUCCGUUGGCGUAAUGGUAAUGCGUCUCCAUCUUCAGGAGAAGCCUGCGGGUUCGAGUCUCGAACGGAACG | ≤ 0.5
3 | GUUCCGUUGGCGUAAUGGUAACAGGUCUCCCUCCUAAGGUGAAGACUGCGGGUUCGAGUCCCGUUCGGAACG | ≤ 0.5
4 | GUUCCGUUGGCGUAAUGGUAACACGUCUCCCUCCUAAGGAGAAGUCUGCGGGUUCAAGUCCCGUACGGAACG | 0.727
5 | GUUCCGUUGGCGUAAUGGUAACACGUCUGCCGCGUGAGGAGAAGACUGCGGGUUCGAGUCCUGUACGGAACG | ≤ 0.5
6 | GUUCCGUUGGCGUAAUGGUAAUGCGUCUCCCUCCUAAGGAGAAGACUGCGGGUUCGAGUCUCGUACGGAACG | 0.72
7 | GUUCCGUUGGCGUAAUGGUAACACGUCUCCCUCCUAAGGGAAAGUCUGCGCGUUCGAGUCCCGUACGGAACG | ≤ 0.5
8 | GUUCCGUUGGCGUAAUGGUAAUGCGUCUCCCUCCUAAGGAGAAGACUGCGGAUUCGAGUUCCGUACGGAACG | 0.598
9 | GUUCCGUUGGCGUAAUGGUAAUGCGUCACCCUCCUAAGGAGAAGACUGCGGGUUGGCGUCCCGUACGGAACG | ≤ 0.5
10 | GUUCCGUUGGCGUAAUGGUAAUGCGUCUCCCUCCUAAGGAGAAGAGUGAGGGUUCGAGUACCGUACGGACCG | ≤ 0.5
11 | GUUCCGUUGGCGUAAUGGUAACACGUCUCUCUACUAAGGAGAGGACUCCGGGUUCGGGUCCCGUACGGAACG | ≤ 0.5
12 | GUUCCGUUGGCGUAAUGGUAAUGCGUCUCCCUCCUAAGGAGAAGACUGCGGGUUCGAGACGCGUACGGAACG | 0.547
13 | GUUCCGUUGGCGUAAUGGUAAUGCGUCUCCCUCCUAAGGAGAAGACUGCGGGUUCGAGUCCGGUACGGUACG | 0.586
14 | GUUCCGUUGGCGUAAUGGUAAUGCGUCUCCCCCCUAAGGAGAAGACUGCGGGUUCGAGUCCCGUACGGAACG | 0.902
15 | GUUCCGUUGGCGUAAUGGUAAUGCGUCUCUCUCCUAGGGAGAAGACUGCGGGUUCGAGUCCCGUACGGAACG | 0.526
16 | GUUCCGUUGGCGUAAUGGUAAUGCGUCGCCCUCCUAAGGAGAAGGCUGCGGGUUCGAGUCCCGUGCGGAACG | ≤ 0.5
17 | GUUCCGUUGGCGUAAUGGUAACACGUCUUCCUCCUAAGGAGAAGACUGCGGGUUCGAGUUCCGUUCGGAACG | ≤ 0.5
18 | GUUCCGUUGGCGUAAUGGUAAUGCGUCUCCCUGCUAAGGAGAAGACUGCGGGUUCGACUCCCGUACGGAACG | 0.525
19 | GUUCCGUUGGCGUAAUGGUAAUGCGUCUCCCUCCUAAGGAGAAGACUGCGGGUAUGAGUCCCGUACGGAACG | 0.776

Row | Variant | yeast fitness
20 | GUUCCGUUGGCGUAAUGGUAAUGCGUCUCCCUGCUAAGGAGCAGACUGGGGGUUCGACUCCGGUACGGAACG | ≤ 0.5
21 | GUUCCGUUGGCGUAAUGGUAAUGCGUCUCCCUCCUAAGGAGAAGACUACGGGUUCGAGUCCCGUACGGCACG | 0.741
22 | GUUCCGUUGGCGUAAUGGUAACACGUCUCCCUCCUAAGGAGACGACUGCGGGUUCGAGACCCGUACGGAACG | 0.639
23 | GUUCCGUUGGCGUAAUGGUAAUGCGUCUCCCUCCUAAGGAGAAGACUGCGGGUUCGAGUUACGUACGGAACG | ≤ 0.5
24 | GUUCCGUUGGCGUAAUGGUAAUGCGUCUCCCUCCUAAGGAGAAGACUGCGGCUUCGAGUCCCGUACGAAACG | ≤ 0.5
25 | GUUCCGUUGGCGUAAUGGUAACACGUCUCCCUCCUUAGCAGAAGACUGCGGGUUCGAGUCCCGUACGAAACG | ≤ 0.5
26 | GUUCCGUUGGCGUAAUGGUAAUGCGUCUCCCUCCUAACGAGAAGAUUGCGGGUUCGAGUCCCGUAGGGAACG | ≤ 0.5
27 | GUUCCGUUGGCGUAAUGGUAAUACGUCUCCCUCCUAAGGAGAAGACUGCGGGUGCGUGUCCCGUACGGAACG | ≤ 0.5
28 | GUUCCGUUGGCGUAAUGGUAAUCCGUCUCCCUCCUAAGGAGAAGACUGCGGCUUCGAGUCCCGUACGGAACG | ≤ 0.5
29 | GUUCCGUUGGCGUAAUGGUAAUGCGUCUCCGUCCUAAGGAGAAGACUGCGGGUUCGAGUCCCGAAAGGAACG | ≤ 0.5
30 | GUUCCGUUGGCGUAAUGGUAAUGCAUCUCCCUCCUAAGGAGAAGACUGCGGGUUCGAGUCCCGUACCGAACG | 0.535
31 | GUUCCGUUGGCGUAAUGGUAAUGCGUCUCCGUCCUAAAGAGAAGACAGCGGGUUCGAGUCCCGUACGGAACG | ≤ 0.5
32 | GUUCCGUUGGCGUAAUGGUAAUGCGUCUCCCUCCUAAGGAGAAGACUACGGGUUCGAGUCCCGUUCGGAACG | 0.773
33 | GUUCCGUUGGCGUAAUGGUAAUGCGUCGCCCUCCUAAGGAGAAGGCUGCGGGUUCGAGUCCCGUACUGAACG | ≤ 0.5
34 | GUUCCGUUGGCGUAAUGGUAACACGUCUCACUCCUAAGGAGAAGACUGCGGGUUCGAGUCCCGAACGGAACG | ≤ 0.5
35 | GUUCCGUUGGCGUAAUGGUAAUGCGUCUCCCUCCUAAGGAGAAGACGGCGGGUUCGAGUCCCGUACGGAACG | 0.611
36 | GUUCCGUUGGCGUAAUGGUAAUGCGUCUCCCUCCUAAGGAGAAGACUGCGAGUUCGAGUCCCGUACGGAACG | 0.804
37 | GUUCCGUUGGCGUAAUGGUAACACGUGUCCCUCCUAAGGAGAAGACUGCGGGUUGGAGUCCCGUACGGAACG | ≤ 0.5
